We go through two compounds from ChEMBL document CHEMBL4715843, “NO-releasing STAT3 inhibitors suppress BRAF-mutant melanoma growth” (Eur J Med Chem, 2020).

The test system of one test is LOX IMVI. As to the kind of experiment: Anticancer activity against human LOX IMVI cells assessed as cell growth inhibition at 10 uM measured after 48 hrs by SRB assay relative to control. It is filed as functional. The following applies: read-out: GI. An outline of the steps:
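NCI 60-cell-line screen. Cells in RPMI with 5% FBS were plated at 5,000–40,000 cells/well by doubling time and preincubated 24 h at 37 °C. Compound was added at a single 10 µM for 48 h, then cells were fixed with cold TCA (10% final) and stained with 0.4% SRB. Absorbance at 515 nm gave percent growth versus untreated control and time-zero cells.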
In general terms: Sulforhodamine B stains cellular protein and so reports cell mass.

Test [1] deals with T1, Signal transducer and activator of transcription 3 (Homo sapiens, UniProt P40763). As to the kind of experiment: Inhibition of STAT3 in human SB-590885-resistant MEL1617 cells assessed as reduction in STAT3 transcriptional activity measured after 12 hrs by Dual-luciferase reporter gene assay. It is filed as cell-based. Put shortly:
(§1)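 Cells co-transfected with inducible STAT3-responsive firefly luciferase and constitutive Renilla luciferase constructs (40:1) using Lipofectamine 3000. After 48 h, dose series in DMSO vehicle applied for 12 h, followed by dual-luciferase readout. Firefly signal normalized to Renilla and compared with untreated cells. Run in triplicate; IC50 taken from dose–response curves.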

In test [2] the target is T1, Signal transducer and activator of transcription 3. As to the kind of experiment: Inhibition of STAT3 phosphorylation at S727 residue in human SB-590885-resistant 451Lu cells measured after 12 hrs by Western blot analysis. The following applies: dose 10-25 µM. An outline of the steps: (§2)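 451 Lu and MEL 1617 pairs, sensitive and resistant; resistant lines maintained in RPMI with 1 µM PLX4720. Treated with 10 and 25 µM for 12 h versus DMSO. Lysates (60 µg protein, 10% SDS-PAGE) immunoblotted for Ser727- and Tyr705-phospho-STAT3, total STAT3, total PAX3, with actin.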
For orientation: Immunoblotting shows a protein as a band on a membrane.

Test [3] deals with A-375. As to the kind of experiment: Up regulation of p27kip1 expression in human A-375 cells measured after 24 hrs by Western blot analysis. The format is functional, cell-based. The following applies: dose 5-50 µM. Put shortly: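 A375 cells treated overnight (same as cell-cycle treatment, 24 h) with different doses, then lysed and immunoblotted for p27kip1, PAX3 and Cyclin D1.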

Test [4] addresses Tyrosine-protein kinase JAK2 (Homo sapiens) (UniProt O60674). In words: Inhibition of JAK2 phosphorylation in human A-375 cells at 5 to 50 uM after 12 hrs by Western blotting analysis. The format is cell-based. The settings on record: dose 5-50 µM. Put shortly:
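A375 cells were treated with 0, 5, 10 or 25 µM overnight (methods state 12 h) in RPMI-1640 with Glutamax. Lysates (60 µg protein) were run on 10% SDS-PAGE and immunoblotted for phospho-JAK2 or phospho-ERK1/2, with actin and/or vinculin as loading controls; performed twice.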

The nature of test [5]: Drug metabolism in pH 7.4 phosphate buffer assessed as nitric oxide release at 100 uM measured after 48 hrs by Griess reagent based colorimetric method. Put shortly:
(§3)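 Compound at 100 µM was held at room temperature in pH 7.4 phosphate buffer with 5 mM DTT and 2% DMSO for 2 or 48 h. Griess reagent was added, and after 30 min absorbance was read at 548 nm. NO release (mol NO/mol compound) was derived from a sodium nitrite calibration curve.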
On the technique in general: Nitrite, measured by Griess reagent, commonly stands in for NO production.

Test [6] in a line: Antiproliferative activity against human SB-590885-resistant MEL1617 cells assessed as reduction in cell viability measured after 48 hrs by MTS assay. It is filed as functional, cell-based. The following applies: Homo sapiens, MEL1617, 48 h; read-out: IC50. An outline of the steps: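 Melanoma lines were grown in RPMI-1640 with Glutamax at 37 °C and 5% CO2. The resistant 451 Lu-R and MEL 1617-R sublines were maintained with 1 µM PLX4720. Cells were incubated with vehicle or inhibitor over a dose range, and viability was read by MTS assay in triplicate.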

The next test relates to MCF-10A. In words: Cytotoxicity against human MCF-10A cells assessed as inhibition of cell proliferation by MTS assay. It is filed as cell-based. The following applies: Homo sapiens, MCF-10A; read-out: IC50.
Test [7] addresses T1, Signal transducer and activator of transcription 3. As to the kind of experiment: Inhibition of STAT3 phosphorylation at Y705 residue in human SB-590885-sensitive 451Lu cells measured after 12 hrs by Western blot analysis. The settings on record: dose 10-25 µM. Put shortly:
as §2

Test [8] deals with A-375. As to the kind of experiment: Cell cycle arrest in human A-375 cells assessed as accumulation at G1-phase at 25 uM measured after 24 hrs by […] (reference value: 55.5 to 56.2%). It is filed as functional.
Test [9] has as its target T1, Signal transducer and activator of transcription 3. In words: Inhibition of STAT3 phosphorylation at S727 residue in human SB-590885-sensitive 451Lu cells measured after 12 hrs by Western blot analysis. The settings on record: dose 10-25 µM. An outline of the steps: as §2
The target is the same in test [10]. As to the kind of experiment: Inhibition of STAT3 in human SB-590885-resistant 451Lu cells assessed as reduction in PAX3 expression measured after 12 hrs by Western blot analysis. The following applies: dose 10-25 µM. Put shortly: as §2
Test [11] has the same target. As to the kind of experiment: Inhibition of STAT3 phosphorylation at S727 residue in human SB-590885-sensitive MEL1617 cells at 10 to 25 uM measured after 12 hrs by Western blot analysis. The format is cell-based. The following applies: dose 10-25 µM. Put shortly:
as §2

Test [12] has the same target. In words: Inhibition of STAT3 in human SB-590885-sensitive 451Lu cells assessed as reduction in PAX3 expression measured after 12 hrs by Western blot analysis. The following applies: dose 10-25 µM. An outline of the steps: as §2
The next test concerns HFF. As to the kind of experiment: Cytotoxicity against HFF assessed as inhibition of cell proliferation by MTS assay. It is filed as cell-based, Homo sapiens. The following applies: Homo sapiens, HFF; read-out: IC50.
In test [13] the test system is A-375. As to the kind of experiment: Inhibition of colony formation in human A-375 cells measured over 10 days by crystal violet staining based assay. The settings on record: dose 0.1-10 µM, time 10.0 day. It is filed as functional, cell-based. Put shortly: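 A375 cells seeded at 2500/well in RPMI with 5% FBS, settled overnight, then given a dose series and grown 14 days (10 days in the results text). Fixed in 4% paraformaldehyde for 15 min, stained with 0.2% crystal violet in 20% methanol for 10 min, washed and imaged. Experiment run twice.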

Test [14] deals with T1, Signal transducer and activator of transcription 3. As to the kind of experiment: Inhibition of STAT3 in human SB-590885-resistant 451Lu cells assessed as reduction in STAT3 transcriptional activity measured after 12 hrs by Dual-luciferase reporter gene assay. Put shortly: as §1
The target in test [15] is Signal transducer and activator of transcription 1-alpha/beta (Homo sapiens) (UniProt P42224). In words: Inhibition of STAT1 phosphorylation at Y701 residues in human A-375 cells at 50 uM after 20 hrs by Western blotting analysis. The format is cell-based. Put shortly:
(§4)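 A375 cells exposed to a dose range of inhibitor for 20 h (overnight), up to 50 µM; lysates immunoblotted for phospho-STAT1 Y701, phospho-STAT5 Y694 and phospho-STAT6 Y641, with actin and/or vinculin as loading controls.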

The test system of test [16] is A-375. As to the kind of experiment: Down regulation of cyclin D1 expression in human A-375 cells measured after 24 hrs by Western blot analysis. It is filed as functional, cell-based. The following applies: dose 5-50 µM. Put shortly: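 A375 cells were treated for one night with a dose range of inhibitor, lysed, and Cyclin D1 was detected by western blot.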
A short description of test [17]: Drug metabolism in pH 7.4 phosphate buffer assessed as nitric oxide release at 100 uM measured after 2 hrs by Griess reagent based colorimetric method. Put shortly: as §3
The test system of test [18] is A-375. As to the kind of experiment: Cell cycle arrest in human A-375 cells assessed as accumulation at S-phase at 10 uM measured after 24 hrs by […] (reference value: 33.6 to 33.7%). The format is functional.
Test [19] deals with Signal transducer and activator of transcription 5A (Homo sapiens) (UniProt P42229). As to the kind of experiment: Inhibition of STAT5 phosphorylation at Y694 residues in human A-375 cells at 50 uM after 20 hrs by Western blotting analysis. It is filed as cell-based. An outline of the steps: as §4
Signal transducer and activator of transcription 5A (Homo sapiens), sequence (P42229 whole entry): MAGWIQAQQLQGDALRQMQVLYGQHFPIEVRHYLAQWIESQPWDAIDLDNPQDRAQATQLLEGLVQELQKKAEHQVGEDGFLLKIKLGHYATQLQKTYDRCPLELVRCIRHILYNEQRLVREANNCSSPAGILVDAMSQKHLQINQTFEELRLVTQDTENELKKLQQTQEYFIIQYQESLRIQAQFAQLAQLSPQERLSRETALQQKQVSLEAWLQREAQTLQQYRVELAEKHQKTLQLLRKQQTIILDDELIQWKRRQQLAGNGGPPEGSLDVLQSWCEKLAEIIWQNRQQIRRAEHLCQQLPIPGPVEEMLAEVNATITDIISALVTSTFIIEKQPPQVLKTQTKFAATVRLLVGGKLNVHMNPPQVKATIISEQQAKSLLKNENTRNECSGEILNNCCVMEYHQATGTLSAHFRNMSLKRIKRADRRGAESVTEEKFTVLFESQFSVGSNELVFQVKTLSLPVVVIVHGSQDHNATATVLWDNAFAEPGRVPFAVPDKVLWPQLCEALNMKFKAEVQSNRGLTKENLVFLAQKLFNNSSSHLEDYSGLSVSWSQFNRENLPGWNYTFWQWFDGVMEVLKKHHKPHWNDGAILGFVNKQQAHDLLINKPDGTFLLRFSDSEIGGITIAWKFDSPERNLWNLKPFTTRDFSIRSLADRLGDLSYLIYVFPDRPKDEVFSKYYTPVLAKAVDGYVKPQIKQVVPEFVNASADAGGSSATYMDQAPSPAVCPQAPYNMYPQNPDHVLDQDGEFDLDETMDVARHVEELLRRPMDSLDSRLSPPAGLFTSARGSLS
The target in test [20] is T1, Signal transducer and activator of transcription 3. In words: Inhibition of STAT3 phosphorylation at Y705 residue in human SB-590885-resistant MEL1617 cells at 10 to 25 uM measured after 12 hrs by Western blot analysis. The format is cell-based. The following applies: dose 10-25 µM. Put shortly: as §2

Calls of active or inactive are those of the source. The calls are words filed in the database; no cut-off is given here.

T1 sequence (P40763 whole entry): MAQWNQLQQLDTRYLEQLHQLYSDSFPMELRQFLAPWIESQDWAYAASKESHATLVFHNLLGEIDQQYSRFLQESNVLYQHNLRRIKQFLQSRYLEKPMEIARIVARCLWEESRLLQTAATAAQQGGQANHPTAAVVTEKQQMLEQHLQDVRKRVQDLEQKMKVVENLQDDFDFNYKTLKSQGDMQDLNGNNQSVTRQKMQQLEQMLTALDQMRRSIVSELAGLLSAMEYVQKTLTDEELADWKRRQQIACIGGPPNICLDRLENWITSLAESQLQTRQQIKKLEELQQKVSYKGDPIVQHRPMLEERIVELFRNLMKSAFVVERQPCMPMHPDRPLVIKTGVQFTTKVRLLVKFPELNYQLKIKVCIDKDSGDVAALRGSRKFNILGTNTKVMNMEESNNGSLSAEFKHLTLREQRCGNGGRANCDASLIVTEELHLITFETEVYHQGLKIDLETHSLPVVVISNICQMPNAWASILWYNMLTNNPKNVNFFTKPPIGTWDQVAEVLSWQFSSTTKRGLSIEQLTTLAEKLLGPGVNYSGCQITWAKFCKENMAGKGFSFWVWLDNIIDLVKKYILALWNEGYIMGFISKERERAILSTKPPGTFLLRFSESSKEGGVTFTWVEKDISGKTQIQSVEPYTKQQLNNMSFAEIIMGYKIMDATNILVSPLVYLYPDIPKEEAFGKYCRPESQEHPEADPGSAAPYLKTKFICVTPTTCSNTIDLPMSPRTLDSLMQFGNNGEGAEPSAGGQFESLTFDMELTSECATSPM
Tyrosine-protein kinase JAK2 (Homo sapiens), sequence (O60674 whole entry): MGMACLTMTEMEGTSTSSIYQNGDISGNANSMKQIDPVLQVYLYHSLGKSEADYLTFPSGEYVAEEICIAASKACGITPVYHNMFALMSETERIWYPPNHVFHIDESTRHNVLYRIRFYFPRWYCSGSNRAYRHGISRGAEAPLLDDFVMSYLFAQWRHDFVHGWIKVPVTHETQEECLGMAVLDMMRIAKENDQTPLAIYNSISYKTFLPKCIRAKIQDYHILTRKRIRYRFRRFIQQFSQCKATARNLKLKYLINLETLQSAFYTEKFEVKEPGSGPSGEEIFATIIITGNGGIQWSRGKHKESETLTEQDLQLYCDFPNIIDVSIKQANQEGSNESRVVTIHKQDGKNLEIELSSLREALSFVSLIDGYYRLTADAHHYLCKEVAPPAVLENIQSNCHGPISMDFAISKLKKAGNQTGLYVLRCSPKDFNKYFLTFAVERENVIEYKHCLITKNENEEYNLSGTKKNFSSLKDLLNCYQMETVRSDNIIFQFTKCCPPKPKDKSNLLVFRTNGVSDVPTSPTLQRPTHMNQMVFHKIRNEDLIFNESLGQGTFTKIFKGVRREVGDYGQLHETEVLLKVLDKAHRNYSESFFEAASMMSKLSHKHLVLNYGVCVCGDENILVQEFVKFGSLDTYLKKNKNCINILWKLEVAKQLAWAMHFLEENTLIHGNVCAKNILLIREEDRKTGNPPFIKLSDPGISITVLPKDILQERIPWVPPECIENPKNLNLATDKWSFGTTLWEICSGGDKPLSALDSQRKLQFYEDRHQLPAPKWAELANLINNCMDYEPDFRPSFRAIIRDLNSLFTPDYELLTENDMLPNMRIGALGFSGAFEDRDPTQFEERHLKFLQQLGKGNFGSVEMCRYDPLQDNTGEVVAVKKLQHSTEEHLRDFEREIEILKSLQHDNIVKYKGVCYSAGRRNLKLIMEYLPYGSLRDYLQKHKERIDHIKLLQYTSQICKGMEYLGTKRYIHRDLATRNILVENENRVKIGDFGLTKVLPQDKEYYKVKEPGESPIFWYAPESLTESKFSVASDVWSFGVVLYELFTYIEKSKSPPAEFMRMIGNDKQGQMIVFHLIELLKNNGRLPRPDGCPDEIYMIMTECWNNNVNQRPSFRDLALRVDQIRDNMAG
Signal transducer and activator of transcription 1-alpha/beta (Homo sapiens), sequence (P42224 whole entry): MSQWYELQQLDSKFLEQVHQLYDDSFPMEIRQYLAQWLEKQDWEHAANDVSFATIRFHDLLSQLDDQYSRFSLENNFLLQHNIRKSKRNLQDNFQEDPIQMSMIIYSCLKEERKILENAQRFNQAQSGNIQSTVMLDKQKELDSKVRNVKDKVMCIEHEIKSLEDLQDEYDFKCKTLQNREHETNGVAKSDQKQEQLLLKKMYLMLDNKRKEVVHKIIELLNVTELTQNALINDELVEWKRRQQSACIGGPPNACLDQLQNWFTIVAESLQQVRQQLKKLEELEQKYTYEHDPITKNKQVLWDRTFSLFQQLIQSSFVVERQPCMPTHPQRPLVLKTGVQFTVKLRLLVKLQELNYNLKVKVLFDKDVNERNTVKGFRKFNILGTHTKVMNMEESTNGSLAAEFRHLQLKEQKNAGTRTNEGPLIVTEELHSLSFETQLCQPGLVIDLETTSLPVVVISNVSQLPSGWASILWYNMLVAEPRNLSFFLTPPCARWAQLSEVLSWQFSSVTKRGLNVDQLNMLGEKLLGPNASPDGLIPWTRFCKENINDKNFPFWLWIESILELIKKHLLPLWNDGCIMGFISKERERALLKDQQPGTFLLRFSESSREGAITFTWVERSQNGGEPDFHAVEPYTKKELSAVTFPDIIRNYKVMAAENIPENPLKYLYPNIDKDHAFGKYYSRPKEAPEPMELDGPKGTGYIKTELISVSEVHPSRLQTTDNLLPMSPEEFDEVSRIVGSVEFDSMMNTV

A word on the IC50: it is the concentration needed to halve the response being measured. As to `C=CCn1c(SCC(=O)Nc2ccc(/C(C)=N\O)cc2)nnc1-c1cc(-c2ccc(Cl)cc2)nc2ccccc12`, in the test on LOX IMVI, the inhibition of growth at 10 µM worked out at 100%. Also, the IC50 is 15.6 µM in test [1]; 54.1 µM in [6]; 92.9 µM in the test on MCF-10A; 200 µM in the test with HFF; 17 µM in test [14]. For the same compound, the inhibition entry (in test [2]; in test [7]; in [9]; in test [10]; in [12]; with A-375 [13]) was “Dose-dependent effect” in each case. For the same compound, the Activity entry in the test on A-375 [3] was “Dose-dependent effect”; in the test with A-375 [8] it was 61.1%; in the test with A-375 [16], “Dose-dependent effect”; with A-375 [18], 24.9%. Further, the inhibition entry in test [4], in test [15] and in test [19] was “inactive” throughout. Besides, the results for the Drug metabolism in test [5] and in test [17] were 30% and 15%, respectively. Moreover, the inhibition result in [11] and in [20] was “Active” each time.
With `C=CCn1c(SCC(=O)Nc2ccc(/C(C)=N\O)cc2)nnc1-c1cc(-c2ccccc2)nc2ccccc12`, in the test on LOX IMVI, the inhibition of growth at 10 µM was found to be 76%. Further, the IC50 in [1] turned out to be 9.9 µM; in [6], 10.8 µM; with MCF-10A it was 100 µM; with HFF, 54.4 µM; in test [14] it was 4.7 µM. The inhibition result (in test [2]; in test [7]; in test [9]; in test [10]; in [12]; with A-375 [13]) was “Dose-dependent effect” throughout. In addition, the Activity result with A-375 [3] is “Dose-dependent effect”; in the test on A-375 [8], 75.4%; in the test with A-375 [16], “Dose-dependent effect”; with A-375 [18], 18.8%. In addition, the inhibition result in test [4], in [15] and in test [19] was “inactive” throughout. The Drug metabolism in test [5] was 30%; in test [17], 15%. For the same compound, the inhibition entry in [11] and in test [20] was “Active” in each case.
